The list is not random: actives were taken first. Their share in the collection is about 2.1%.
Hck-Nef inh: blocks Nef-activated human Hck kinase; Recombinant Hck-YEEI plus Nef, Z-Lyte FRET kinase assay; AID 463187; hit rate 0.68% among 220,000; inhibition, % at 20 µM;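 active = Hck-Nef kinase inhibition above about 50%, limit read from the data; inactive = inhibition below that limit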;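 also: 0% = DMSO with Hck plus Nef and 100% = Hck alone without Nef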
RanGTP-Imp inh: inhibitors of RanGTP-importin-beta interaction, primary screen, biochemical, FRET, CFP-Ran, YFP-importin-beta, homogeneous | cell-free CFP-Ran/YFP-importin-beta FRET ratio | inhibition, % (no concentration beside the values) | AID 2216 | hit rate 1.1% among 300,000;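 active = more than half of the replicate wells show a fall in the fluorescence ratio signal beyond about 16%, limit read from the data, passing the limit was not always enough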;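 also: 0% = DMSO wells and 100% = Ran loaded with GDP instead of GTP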
p-CIP stab down: compounds decreasing mouse p/CIP protein stability; decrease of EGFP signal, % at 10 µM; F442A p/CIP-EGFP cells, EGFP fluorescence, 16 h; AID 1984; hit rate 0.01% among 290,000; Q05BA5;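 active = EGFP signal decrease of at least 30% at 10 µM or well 3 SD below plate mean, unless failing retest; inactive = the rest, including hits failing retest or dose response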
Runt-CBFb FRET: Runt domain-CBFb interaction inhibition. inhibition, % at 20 µM. AID 1496. Cerulean-Runt/Venus-CBFb FRET ratio 530/480, 1 h. Q01196+Q13951. hit rate 0.46% among 220,000;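 active = inhibition over about 50% at 20 µM in the single-dose screen, limit read from the data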;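 also: 0% = DMSO wells and 100% = excess unlabeled CBFb competitor control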
Target sequence (Q01196 whole entry, looked up, the tested form may be a part): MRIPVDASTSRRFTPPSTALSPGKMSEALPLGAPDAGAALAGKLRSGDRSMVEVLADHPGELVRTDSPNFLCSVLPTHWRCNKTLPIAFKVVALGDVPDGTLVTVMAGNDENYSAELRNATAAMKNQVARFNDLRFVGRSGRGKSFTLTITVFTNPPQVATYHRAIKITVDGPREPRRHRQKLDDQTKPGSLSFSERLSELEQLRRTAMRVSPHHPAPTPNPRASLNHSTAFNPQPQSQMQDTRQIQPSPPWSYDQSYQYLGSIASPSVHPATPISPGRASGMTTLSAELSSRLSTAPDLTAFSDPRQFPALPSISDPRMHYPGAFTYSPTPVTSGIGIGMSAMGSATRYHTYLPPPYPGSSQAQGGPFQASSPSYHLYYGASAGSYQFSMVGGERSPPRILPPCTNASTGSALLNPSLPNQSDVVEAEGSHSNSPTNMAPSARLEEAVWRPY
Target sequence (Q13951 whole entry, looked up, the tested form may be a part): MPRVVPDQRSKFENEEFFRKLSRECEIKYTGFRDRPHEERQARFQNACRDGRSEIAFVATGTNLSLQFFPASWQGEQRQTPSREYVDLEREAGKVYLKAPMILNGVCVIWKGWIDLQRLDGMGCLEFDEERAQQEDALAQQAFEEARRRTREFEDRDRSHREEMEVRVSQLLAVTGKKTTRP
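Doses: 20 µM compound in 1% DMSO | Material: Cerulean-labeled Runt domain protein | Amount: Each fluorescent fusion protein 100 nM | Schedule: Two 1 h room-temperature incubations shielded from light | Measured by: FRET fluorescence | Evaluation: Loss of energy transfer signal | Controls: Unlabeled CBFb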
Pemphigus Ab inh: blocks pemphigus antibody binding to human desmoglein-3; DSG3-coupled beads, scFv-anti-DSG3-GFP binding, flow cytometry; stronger effect = lower value; binding (percent of control), % at 10 µM; hit rate 0.48% among 310,000;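 active = binding more than 3 SD below its plate's average and above zero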
Runt-SMMHC FRET: inhibitors of human RUNX1 Runt domain binding to CBFb-SMMHC | Q01196+Q13951 | Cerulean-Runt/Venus-CBFb-SMMHC FRET ratio 530/480, 1 h | inhibition, % at 20 µM | hit rate 0.74% among 220,000 | AID 1434;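 active = mean inhibition across duplicate retests at 20 µM reaching about 50%, limit read from the data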;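 also: 0% = DMSO wells and 100% = wells with excess untagged CBFb-SMMHC; inhibitors lower the FRET ratio by blocking Runt binding to CBFb-SMMHC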
An asterisk follows results filed as active; ? = inconclusive; nt = not tested or not shown; + = active, no number.

SMILES | Hck-Nef inh | RanGTP-Imp inh | p-CIP stab down | Runt-CBFb FRET | Pemphigus Ab inh | Runt-SMMHC FRET
Oc1c(C=Nc2cccc3cccnc23)sc2ccccc12 | 0.8 | 39.2* | 8.2 | 34.6 | nt | 18.1
CCOC(=O)Cc1csc(-n2sc3ccccc3c2=O)n1 | -1.1 | 9.2 | -9.2 | 9.3 | 43.9* | nt
CCCCc1c(C)c(C#N)c2nc3ccccc3n2c1NCCN(C)C | nt | 4.9 | 0.7 | nt | 103.9 | nt
O=C(Nc1ccc(S(=O)(=O)Nc2nccs2)cc1)c1nn(-c2ccccc2)ccc1=O | nt | -3.2 | 5.0 | nt | 83.5 | nt
Cc1ccc(S(=O)(=O)Nc2cccc(Cl)c2)cc1NC(=O)c1cccnc1 | 24.4 | 62.3* | -2.4 | -1.4 | 113.6 | 0.7
COc1cc(/C=C(\C#N)c2nc(-c3cc4ccccc4oc3=O)cs2)ccc1O | -1.3 | -5.0 | -93.6 | -24.1 | 95.2 | -42.3
CC(C)c1c(C(=O)N/N=C/c2ccc(OCc3ccccc3)cc2)nnn1-c1nonc1N | nt | + | -10.1 | nt | 92.3 | nt
Cc1ccc(-n2nc3c(c2NC(=O)c2ccc(F)c(F)c2)CS(=O)(=O)C3)cc1 | nt | -0.6 | -8.2 | nt | 114.7 | nt
CC(=O)Nc1sc2c(c1-c1nc3ccccc3s1)CCN(C(C)C)C2 | -36.9 | nt | -268.1 | 23.7 | 129.5 | 85.4*
COc1ccc(/C=C/c2nnc(NC(=O)CSc3ccc(C)cc3)s2)cc1 | 23.3 | 7.0 | -9.5 | 1.0 | 95.0 | 123.5*
CCC(OC(=O)CN1C(=O)C(=O)c2ccccc21)C(=O)Nc1ccccc1OC (configuration not stated) | nt | -0.4 | 3.9 | nt | 98.6 | nt
COc1ccc(C(C)=O)cc1COC(=O)CSCC(=O)Nc1ccc(C)cc1 | nt | -0.3 | nt | nt | 104.9 | nt
COc1cc(OC)cc(C(=O)NCC(=O)OCc2ccc(Cl)c(Cl)c2)c1 | nt | nt | nt | nt | 89.8 | nt
CCCC(=O)OCC1CN(Cc2ccco2)S(=O)(=O)c2c(F)cccc2O1 (configuration not stated) | nt | nt | nt | nt | 99.9 | nt
CC(=O)CSc1nnc(-c2ccc3c(c2)OCO3)o1 | -1.7 | -0.4 | 5.3 | -3.6 | nt | -1.8
COc1ccc(C(=O)N2CCC3(CC2)NCCc2[nH]cnc23)cc1 | nt | 0.6 | 4.5 | nt | 101.0 | nt
CC(C)(C)c1ccc(S(=O)(=O)NCC(=O)N2CCCC2)cc1 | nt | -2.1 | -15.1 | nt | 96.4 | nt
COc1cc(/C=N/N2CCN(C3c4ccccc4-c4ccccc43)CC2)cc(OC)c1O | 1.8 | 0.9 | -1.1 | 49.5 | 98.7 | 55.6*
CC(=O)N1CCN(c2nc(-c3ccco3)c3c(c2C#N)CC(C)(C)SC3)CC1 | 5.9 | 16.0* | -6.6 | -12.5 | 100.9 | -41.7
O=C(CNC(=O)c1cccs1)N=Nc1c(O)[nH]c2ccc([N+](=O)[O-])cc12 | nt | -1.7 | -14.0 | nt | 111.4 | nt
COc1ccc(CN(CCN(C)C)Cc2ccccc2)c(OC)c1 | -1.5 | 3.2 | -14.9 | -0.6 | 78.3* | 5.6
Cc1ccc(-c2cc(C(F)(F)F)n3ncc(C(=O)NCc4ccco4)c3n2)cc1 | 23.4 | 3.2 | -11.9 | -1.4 | 99.8 | -11.3
COc1ccccc1-c1cc(-c2ccccc2)nc(SCC(=O)O)c1C#N | nt | 1.8 | 0.5 | nt | 113.2 | nt
O=C(CSc1n[nH]c(-c2ccco2)n1)Nc1ccccc1Cl | nt | -4.9 | -4.5 | nt | 43.0* | nt
CCOc1ccc(OCC(=O)Nc2ccc(S(=O)(=O)Nc3cc(C)nc(C)n3)cc2)cc1 | 7.1 | 2.1 | 4.5 | 1.5 | 103.0 | -3.9
SMILES | Hck-Nef inh | RanGTP-Imp inh | p-CIP stab down | Runt-CBFb FRET | Pemphigus Ab inh | Runt-SMMHC FRET
Cc1ccc(/C=C2\Oc3c(ccc(O)c3CN3CCN(C)CC3)C2=O)cc1 | 0.9 | 21.9* | -11.3 | 3.4 | 87.2 | 90.0*
Cc1ccc(C2CC(c3ccc(Br)cc3)=NN2C(=O)CSC2=NN3CCCC(=O)N=C3S2)cc1 (configuration not stated) | nt | 1.9 | 0.5 | nt | 100.6 | nt
COc1cc(C2CC(=O)C3=C(C2)Nc2ncnn2C3c2cccs2)cc(OC)c1OC (configuration not stated) | 13.7 | 3.9 | -13.9 | 26.5 | 111.1 | 31.5
CCCCNC(=O)N1CCCN(c2ccc(C#N)cn2)CC1 | nt | 2.1 | -3.5 | nt | 94.9 | nt
O=[N+]([O-])c1ccc(O)c(N=Cc2sc3ccccc3c2O)c1 | 2.6 | 38.0* | -1.2 | 16.2 | 135.7 | 47.7
N=c1c(C(=O)NCC2CCCO2)cc2c(=O)n3ccccc3nc2n1Cc1ccccc1Cl (configuration not stated) | nt | 187.7* | 4.0 | nt | 100.4 | nt
Cc1c(Cc2ccccc2)c(=O)oc2cc(O)cc(O)c12 | 41.6 | 4.4 | -2.9 | 23.5 | 101.7 | 63.2*
CCOC(=O)c1cc(C(=O)OCC)c2ccccn2c1=O | 95.3* | 66.1* | 1.9 | 97.4* | 108.5 | 60.5*
O=C(Nc1nc2cc3c(cc2s1)OCCO3)c1ccc(N2C(=O)CCC2=O)cc1 | 2.5 | ? | -3.8 | -5.6 | 81.1* | -15.0
COc1cc2c(cc1OC)CN(CC(=O)Nc1ccc(F)cc1F)CC2 | nt | 19.5* | -15.8 | nt | 94.7 | nt
CCN(CC(=O)NCc1ccc(F)cc1)C(=O)c1oc2ccccc2c1C | nt | -1.4 | -10.1 | nt | 92.1 | nt
CC(=O)Nc1ccc(/C=C2\Sc3ccccc3C2=O)cc1 | 11.5 | 3.6 | 0.2 | -3.9 | nt | -3.0
CCOc1ccc(NC(=O)CCC(=O)NNC(=O)COc2ccccc2C)cc1 | 17.1 | -3.1 | -14.5 | 0.7 | 102.2 | 1.6
CN(C(=S)Nc1ccc(F)cc1)C1(c2ccccc2Cl)CCCCC1=O (configuration not stated) | 1.7 | -1.7 | 2.6 | 87.7* | 105.0 | -0.3
CC(=O)c1sc(-c2ccccc2)cc1NS(=O)(=O)c1ccccc1 | -11.1 | 7.3 | -13.5 | 6.0 | 75.3* | 12.6
COC(=O)C1=C(C)NC2=C(C(=O)CC(C)(C)C2)C1c1cn(Cc2ccc(Br)cc2)nc1-c1ccccc1 (configuration not stated) | 21.9 | -0.8 | 4.5 | 8.5 | 85.6 | 27.1
N=c1c(S(=O)(=O)c2ccccc2)cc2c(=O)n3ccccc3nc2n1Cc1cccnc1 | nt | 122.3* | nt | nt | 104.1 | nt
